Measurements as given in ChEMBL document CHEMBL1127600, “Mercaptoacyl amino acid inhibitors of atriopeptidase. 1. Structure-activity relationship studies of methionine and S-alkylcysteine derivatives” (J Med Chem, 1994).

Assays:
[1] = molecular target: T1, Angiotensin-converting enzyme (Oryctolagus cuniculus, UniProt P12822); assay: Tested in vitro for its inhibitory activity against angiotensin converting enzyme
T1 sequence (P12822 whole entry): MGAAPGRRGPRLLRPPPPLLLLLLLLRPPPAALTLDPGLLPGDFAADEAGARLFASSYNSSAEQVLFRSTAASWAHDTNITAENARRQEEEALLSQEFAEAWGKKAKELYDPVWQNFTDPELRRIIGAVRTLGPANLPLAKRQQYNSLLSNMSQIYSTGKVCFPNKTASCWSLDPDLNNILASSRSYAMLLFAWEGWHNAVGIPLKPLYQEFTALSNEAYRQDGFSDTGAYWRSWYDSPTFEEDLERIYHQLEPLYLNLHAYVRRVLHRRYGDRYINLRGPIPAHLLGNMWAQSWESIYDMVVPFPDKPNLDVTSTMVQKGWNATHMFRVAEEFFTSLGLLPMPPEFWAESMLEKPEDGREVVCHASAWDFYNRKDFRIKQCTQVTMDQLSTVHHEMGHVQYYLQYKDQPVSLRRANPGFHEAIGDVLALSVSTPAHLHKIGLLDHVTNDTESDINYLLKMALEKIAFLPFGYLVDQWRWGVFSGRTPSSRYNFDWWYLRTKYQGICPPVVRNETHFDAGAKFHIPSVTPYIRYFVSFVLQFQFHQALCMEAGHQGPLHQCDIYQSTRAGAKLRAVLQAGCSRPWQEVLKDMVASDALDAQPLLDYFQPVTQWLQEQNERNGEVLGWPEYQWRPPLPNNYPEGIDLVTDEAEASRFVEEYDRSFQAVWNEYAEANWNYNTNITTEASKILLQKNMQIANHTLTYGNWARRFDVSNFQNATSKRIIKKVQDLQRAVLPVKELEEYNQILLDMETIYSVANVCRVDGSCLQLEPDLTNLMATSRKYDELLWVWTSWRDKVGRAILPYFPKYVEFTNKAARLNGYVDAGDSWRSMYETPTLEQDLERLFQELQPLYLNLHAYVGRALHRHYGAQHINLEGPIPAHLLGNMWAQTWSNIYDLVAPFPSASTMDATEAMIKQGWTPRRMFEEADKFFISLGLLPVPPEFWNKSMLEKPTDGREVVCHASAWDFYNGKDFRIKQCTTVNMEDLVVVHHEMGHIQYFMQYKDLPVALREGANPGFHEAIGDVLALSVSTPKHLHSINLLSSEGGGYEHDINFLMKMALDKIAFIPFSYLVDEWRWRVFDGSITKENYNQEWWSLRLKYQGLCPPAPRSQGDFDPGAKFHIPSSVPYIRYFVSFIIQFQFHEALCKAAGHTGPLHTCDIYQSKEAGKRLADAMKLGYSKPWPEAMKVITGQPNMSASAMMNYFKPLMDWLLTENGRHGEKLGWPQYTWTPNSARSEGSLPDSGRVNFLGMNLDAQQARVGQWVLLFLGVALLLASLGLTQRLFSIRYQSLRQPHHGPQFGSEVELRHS

Neprilysin = molecular target: T2, Neprilysin (Oryctolagus cuniculus, UniProt P08049); assay: In vitro inhibitory activity against neutral endopeptidase (NEP)
T2 sequence (P08049 whole entry): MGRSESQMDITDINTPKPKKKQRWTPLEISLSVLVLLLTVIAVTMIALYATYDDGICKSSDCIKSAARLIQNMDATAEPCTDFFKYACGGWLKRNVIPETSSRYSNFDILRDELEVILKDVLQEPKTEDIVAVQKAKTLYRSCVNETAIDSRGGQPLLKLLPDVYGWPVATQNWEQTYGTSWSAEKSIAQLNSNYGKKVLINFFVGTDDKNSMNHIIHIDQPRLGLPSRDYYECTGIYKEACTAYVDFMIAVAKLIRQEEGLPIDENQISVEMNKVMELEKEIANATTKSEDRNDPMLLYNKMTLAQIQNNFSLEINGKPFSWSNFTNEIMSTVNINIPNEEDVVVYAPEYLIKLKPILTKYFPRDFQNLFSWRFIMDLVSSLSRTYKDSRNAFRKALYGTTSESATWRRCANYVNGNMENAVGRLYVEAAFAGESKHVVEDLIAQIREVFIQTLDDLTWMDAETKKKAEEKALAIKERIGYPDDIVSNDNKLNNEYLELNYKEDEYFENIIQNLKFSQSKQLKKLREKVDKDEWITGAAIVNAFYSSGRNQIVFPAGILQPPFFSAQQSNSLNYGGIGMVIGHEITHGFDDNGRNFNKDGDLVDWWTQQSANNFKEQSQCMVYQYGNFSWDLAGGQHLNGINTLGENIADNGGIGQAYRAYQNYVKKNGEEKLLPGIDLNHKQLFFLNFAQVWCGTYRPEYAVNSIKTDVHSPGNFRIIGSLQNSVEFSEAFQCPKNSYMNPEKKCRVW
In short: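 Purified rabbit kidney NEP (EC 24.11) was the enzyme source, with [³H]Leu-enkephalin as the substrate.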

Rattus norvegicus [2] = assay: In vivo potentiation of ANF induced hypotension in rat, following subcutaneous dose of 30 mg/kg; format: functional
In short: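 Conscious male SHR (270–300 g) had caudal artery and jugular vein cannulae placed under ether. After at least 90 min of stabilization, ANF 103-125 or 99-126 was given as an iv bolus at a submaximal dose. 60–90 min later, drug or vehicle (0.2% aqueous methylcellulose with 20% Tris-HCl) was given sc. ANF was repeated 15 min after dosing, and the response was compared with vehicle controls. Values are means of four or more animals.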

Rattus norvegicus [3] = assay: Tested for in vivo Antihypertensive activity in DOCA rat by giving peroral dose of 30 mg/kg; format: functional; conditions: route oral
In short: (§1)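 Male Sprague-Dawley rats (100–150 g) had DOCA-Na hypertension induced and were used 17–21 days later if mean BP was >150 mmHg. Rats were not fasted. Mean BP was recorded after 90-min equilibration. Dosing was sc in TRIS buffer (2 mL/kg) or po in 0.4% aqueous methylcellulose (4 mL/kg). The maximum BP fall over 4 h versus vehicle controls was taken, averaged over four or more animals.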

Rattus norvegicus [4] = assay: Tested for in vivo Antihypertensive activity in DOCA rat by giving peroral dose of 10 mg/kg; format: functional; conditions: route oral; in short: as §1

Structure (SMILES) | IC50 [1] | IC50 (Neprilysin) | Delta blood pressure (Rattus norvegicus [2]) | Delta blood pressure (Rattus norvegicus [3]) | Delta blood pressure (Rattus norvegicus [4])
CSCC[C@@H](NC(=O)[C@H](CSC(C)=O)Cc1ccccc1)C(N)=O | – | – | 27 mmHg | – | –
CSCC[C@@H](NC(=O)C(CSC(C)=O)Cc1ccccc1)C(=O)NCCO (some centres not stated) | – | – | 25 mmHg | – | 24 mmHg
CC(=O)SC[C@@H](Cc1ccccc1)C(=O)N[C@H](CSCc1ccc(C)cc1)C(N)=O | – | – | 12 mmHg | – | 29 mmHg
Cc1ccc(CSC[C@@H](NC(=O)[C@H](CS)Cc2ccc3ccccc3c2)C(=O)O)cc1 | – | – | 0 mmHg | – | –
CSCC[C@@H](NC(=O)[C@@H](CS)Cc1ccccc1)C(N)=O | > 1000 nM | 76 nM | 26 mmHg | – | –
CSCC[C@@H](NC(=O)C(CSC(C)=O)Cc1ccccc1)C(=O)N1CCOCC1 (some centres not stated) | – | > 300 nM | 24 mmHg | – | 20 mmHg
CCCC(CS)C(=O)N[C@H](CCSC)C(=O)O (some centres not stated) | > 1000 nM | 2.5 nM | – | – | –
CSCC[C@@H](NC(=O)[C@@H](CS)CCc1ccccc1)C(=O)O | 150 nM | 60 nM | – | – | 18 mmHg
CCOC(=O)CNC(=O)[C@@H](CCSC)NC(=O)C(CSC(C)=O)Cc1ccccc1 (some centres not stated) | – | > 300 nM | – | – | 0 mmHg
CSCC[C@@H](NC(=O)[C@H](CS)Cc1ccccc1)C(N)=O | > 1000 nM | 94 nM | – | – | –
COC(=O)[C@@H](CCSC)NC(=O)[C@H](CSC(C)=O)Cc1ccccc1 | – | – | 45 mmHg | – | 14 mmHg
CCOC(=O)[C@@H](CCSC)NC(=O)C1(CSC(C)=O)CCCC1 | – | – | – | – | 27 mmHg
CSCC[C@@H](NC(=O)C(CSC(C)=O)Cc1ccccc1)C(=O)N1CCCC1 (some centres not stated) | – | – | 29 mmHg | – | 24 mmHg
CCCC(CS)C(=O)N[C@H](CSCC)C(=O)O (some centres not stated) | 1000 nM | > 300 nM | – | – | –

Second part, led by results:

IC50 [1] | IC50 (Neprilysin) | Structure (SMILES) | Delta blood pressure (Rattus norvegicus [2]) | Delta blood pressure (Rattus norvegicus [3]) | Delta blood pressure (Rattus norvegicus [4])
> 1000 nM | 290 nM | Cc1ccc(CSC[C@@H](NC(=O)[C@H](CS)Cc2ccc(-c3ccccc3)cc2)C(=O)O)cc1 | 0 mmHg | – | –
180 nM | 180 nM | Cc1ccc(CSC[C@@H](NC(=O)[C@@H](CS)Cc2ccc(-c3ccccc3)cc2)C(=O)O)cc1 | 0 mmHg | 19 mmHg | –
460 nM | > 300 nM | Cc1ccc(CSC[C@@H](NC(=O)[C@@H](CS)Cc2ccc3ccccc3c2)C(=O)O)cc1 | 0 mmHg | – | –
35 nM | 6.5 nM | CSCC[C@@H](NC(=O)[C@@H](CS)Cc1ccccc1)C(=O)O | 23 mmHg | – | 31 mmHg
– | > 300 nM | Cc1ccc(CSC[C@@H](NC(=O)[C@@H](CS)Cc2ccccc2)C(N)=O)cc1 | 0 mmHg | – | –
> 1000 nM | 541 nM | Cc1ccc(CSC[C@@H](NC(=O)[C@H](CS)Cc2ccccc2)C(=O)O)cc1C | 0 mmHg | – | –
95 nM | 2 nM | COc1ccc(CSC[C@@H](NC(=O)[C@@H](CS)Cc2ccccc2)C(=O)O)cc1 | – | 28 mmHg | –
> 1000 nM | 147 nM | O=C(N[C@H](CSCc1ccccc1)C(=O)O)[C@H](CS)Cc1ccc(Cl)cc1 | 0 mmHg | – | –
> 1000 nM | 31 nM | CCSCC[C@@H](NC(=O)[C@H](CS)Cc1ccccc1)C(=O)O | 30 mmHg | 0 mmHg | –
80 nM | 110 nM | O=C(N[C@H](CSCCc1ccccc1)C(=O)O)[C@@H](CS)Cc1ccccc1 | 37 mmHg | 0 mmHg | –
> 1000 nM | 3.5 nM | CSCC[C@@H](NC(=O)[C@H](CS)Cc1ccccc1)C(=O)O | 50 mmHg | – | 30 mmHg
640 nM | 231 nM | CC(C)(C)SC[C@@H](NC(=O)[C@H](CS)Cc1ccccc1)C(=O)O | 0 mmHg | – | –
45 nM | 6.5 nM | CCSC[C@@H](NC(=O)C(CS)Cc1ccccc1)C(=O)O (some centres not stated) | 25 mmHg | – | –
215 nM | 5 nM | CCSCC[C@@H](NC(=O)[C@@H](CS)Cc1ccccc1)C(=O)O | 20 mmHg | – | –
90 nM | 39 nM | Cc1ccc(CSC[C@@H](NC(=O)[C@H](CS)Cc2cccc3ccccc23)C(=O)O)cc1 | 0 mmHg | – | –
> 1000 nM | 274 nM | O=C(N[C@H](CSC(c1ccccc1)(c1ccccc1)c1ccccc1)C(=O)O)C(CS)Cc1ccccc1 (some centres not stated) | 0 mmHg | – | –
> 1000 nM | 133 nM | O=C(N[C@H](CSCCc1ccccc1)C(=O)O)[C@H](CS)Cc1ccccc1 | 23 mmHg | 38 mmHg | –
115 nM | 19 nM | O=C(N[C@@H](CSCc1ccccc1)C(=O)O)[C@@H](CS)Cc1ccccc1 | 11 mmHg | – | –
